Test results from ChEMBL document CHEMBL1140730, “Validation of diacyl glycerolacyltransferase I as a novel target for the treatment of obesity and dyslipidemia using a potent and selective small molecule inhibitor” (J Med Chem, 2008).
Blank lines part the entries; values can stand above or below the compound they belong to. Calls of active or inactive are those of the source. No cut-off for these calls is given here.

Legend:
Mus musculus [1] = test: Reduction of chylomicron-derived serum triglyceride level in acute lipid challenged DIO C57BL/6J mouse at 3 mg/kg, po; type: functional; design: scale not given: the % may be the effect or the level left
In short: (§1)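 DIO mice were dosed orally at 0.3, 3 or 30 mg/kg: bid on days 1–2, fasted overnight, then dosed once on day 3. One hour after the final dose a corn oil bolus was given by gavage, and plasma triglycerides were measured 1 h later. Percent inhibition for the 0.3 and 3 mg/kg doses is relative to the 30 mg/kg dose. Mean ± SEM, n = 9.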

[2] = Cmax in C57BL/6J mouse at 3 mg/kg, po after 1 hr; type: ADME, organism-based; design: dose 3 mg/kg, route oral; details: in vivo
In short: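 On day 28 of oral dosing at 3 mg/kg bid in DIO mice, plasma drug concentration was measured at 1 h (n = 3) and 17 h (n = 9) after the final dose. Mean ± SEM.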

[3] = Half life in dog at 2.5 mg/kg, po; type: ADME, organism-based, Canis lupus familiaris; design: dose 2.5 mg/kg, route oral; details: in vivo
In short: (§2)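 Single-dose pharmacokinetics given iv or orally to mouse (10 mg/kg), rat (5 mg/kg) and dog (2.5 mg/kg). Half-life, Cmax, AUC, plasma clearance, volume of distribution and oral bioavailability were derived from plasma levels. Values are means, n = 3 unless stated otherwise.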

[4] = Volume of distribution at terminal phase in rat at 5 mg/kg, iv; type: ADME, organism-based; design: dose 5 mg/kg, route intravenous; details: in vivo, read-out: Vbeta; in short: as §2
[5] = target: T1, Diacylglycerol O-acyltransferase 2 (Mus musculus) (UniProt Q9DCV3); test: Inhibition of mouse DGAT2
T1 sequence (whole entry): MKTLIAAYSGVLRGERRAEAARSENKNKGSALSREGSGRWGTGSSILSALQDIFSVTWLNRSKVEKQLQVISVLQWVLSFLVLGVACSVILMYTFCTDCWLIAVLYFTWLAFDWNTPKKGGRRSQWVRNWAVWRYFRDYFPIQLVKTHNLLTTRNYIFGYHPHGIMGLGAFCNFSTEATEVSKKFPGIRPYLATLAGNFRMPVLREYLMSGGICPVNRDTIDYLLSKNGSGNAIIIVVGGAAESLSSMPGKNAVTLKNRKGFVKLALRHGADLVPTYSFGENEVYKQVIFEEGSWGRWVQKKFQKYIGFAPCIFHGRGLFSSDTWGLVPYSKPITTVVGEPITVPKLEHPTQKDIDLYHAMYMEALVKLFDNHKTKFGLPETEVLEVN

Mus musculus [6] = test: Decrease in liver triglyceride level in DIO C57BL/6J mouse at 3 mg/kg, po after 28 days; type: functional
In short: (§3)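 DIO mice on high-fat diet were dosed orally for four weeks at 3 mg/kg bid in 1% Tween-80/water, or a reference at 10 mg/kg qd. Liver triglycerides were determined on day 28 only. Mean ± SEM, n = 9, compared with vehicle.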

Mus musculus [7] = test: Increase in liver triglyceride level in DIO C57BL/6J mouse at 3 mg/kg, po after 28 days; type: ADME, organism-based; design: dose 3 mg/kg, route oral; details: in vivo, 672 h; in short: as §3
[8] = Half life in DIO mouse at 10 mg/kg, po; type: ADME, organism-based; design: dose 10 mg/kg, route oral; details: in vivo; in short: as §2
[9] = Half life in rat at 5 mg/kg, po; type: ADME, organism-based; design: dose 5 mg/kg, route oral; details: in vivo; in short: as §2
[10] = Volume of distribution at terminal phase in dog at 2.5 mg/kg, iv; type: ADME, organism-based, Canis lupus familiaris; design: dose 2.5 mg/kg, route intravenous; details: in vivo, read-out: Vbeta; in short: as §2
[11] = Plasma clearance in rat at 5 mg/kg, iv; type: ADME, organism-based; design: dose 5 mg/kg, route intravenous; in short: as §2
[12] = AUC in dog at 2.5 mg/kg, po; type: ADME, organism-based, Canis lupus familiaris; design: dose 2.5 mg/kg, route oral; details: plasma; in short: as §2
[13] = AUC in rat at 5 mg/kg, iv; type: ADME, organism-based; design: dose 5 mg/kg, route intravenous; details: plasma; in short: as §2
[14] = Cmax in dog at 2.5 mg/kg, po; type: ADME, organism-based, Canis lupus familiaris; design: dose 2.5 mg/kg, route oral; details: in vivo; in short: as §2
[15] = target: T2, Diacylglycerol O-acyltransferase 1 (Mus musculus, UniProt Q9Z2A7); test: Inhibition of mouse recombinant DGAT1 expressed in Sf9 cells
T2 sequence (Q9Z2A7 whole entry): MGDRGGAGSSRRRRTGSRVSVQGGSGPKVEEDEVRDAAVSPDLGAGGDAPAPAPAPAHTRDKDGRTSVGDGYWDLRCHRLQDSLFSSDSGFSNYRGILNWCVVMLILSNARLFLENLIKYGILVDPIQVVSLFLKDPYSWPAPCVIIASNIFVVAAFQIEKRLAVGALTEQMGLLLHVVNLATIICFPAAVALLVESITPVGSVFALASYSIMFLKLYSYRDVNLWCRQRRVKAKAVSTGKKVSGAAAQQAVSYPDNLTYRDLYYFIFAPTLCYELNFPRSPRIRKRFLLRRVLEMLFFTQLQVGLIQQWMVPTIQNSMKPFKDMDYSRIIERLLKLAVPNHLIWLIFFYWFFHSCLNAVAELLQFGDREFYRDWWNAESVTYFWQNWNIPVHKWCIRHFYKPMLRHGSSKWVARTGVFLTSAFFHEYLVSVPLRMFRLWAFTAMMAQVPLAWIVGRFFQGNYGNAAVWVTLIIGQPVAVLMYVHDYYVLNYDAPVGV

[16] = target: T3, Sterol O-acyltransferase 1 (Homo sapiens) (UniProt P35610); test: Inhibition of human ACAT1
T3 sequence (whole entry): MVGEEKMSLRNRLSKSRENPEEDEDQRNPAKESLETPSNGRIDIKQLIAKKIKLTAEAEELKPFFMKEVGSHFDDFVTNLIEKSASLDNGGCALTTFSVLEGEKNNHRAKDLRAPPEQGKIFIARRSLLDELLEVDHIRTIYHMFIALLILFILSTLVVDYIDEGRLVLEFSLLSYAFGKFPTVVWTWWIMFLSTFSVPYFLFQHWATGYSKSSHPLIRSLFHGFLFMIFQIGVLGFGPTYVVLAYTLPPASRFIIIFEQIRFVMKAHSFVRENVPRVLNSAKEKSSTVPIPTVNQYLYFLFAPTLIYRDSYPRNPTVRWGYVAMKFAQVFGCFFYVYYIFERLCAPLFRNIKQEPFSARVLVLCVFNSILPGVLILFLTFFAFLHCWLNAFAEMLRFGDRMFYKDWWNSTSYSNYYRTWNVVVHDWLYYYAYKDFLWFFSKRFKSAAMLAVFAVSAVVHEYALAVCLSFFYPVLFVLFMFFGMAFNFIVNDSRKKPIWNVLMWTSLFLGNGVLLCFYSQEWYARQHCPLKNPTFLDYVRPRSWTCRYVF

[17] = AUC in DIO mouse at 10 mg/kg, po; type: ADME, organism-based; design: dose 10 mg/kg, route oral; details: plasma; in short: as §2
[18] = Oral bioavailability in rat at 5 mg/kg; type: ADME, organism-based; details: in vivo; in short: as §2
Mus musculus [19] = test: Decrease in body weight in DIO C57BL/6J mouse at 3 mg/kg, po bid after 14 days
Mus musculus [20] = test: Decrease in body weight in DIO C57BL/6J mouse at 3 mg/kg, po bid after 7 days; type: functional, organism-based; design: dose 3 mg/kg
In short: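 DIO mice kept on high-fat diet ad libitum were dosed orally for four weeks, either 3 mg/kg bid in 1% Tween-80/water or a reference at 10 mg/kg qd, alongside a vehicle group. Body weight was measured on days 1, 5, 7, 14 and 27 and expressed as change in grams from day zero. Mean ± SEM, n = 9, compared with vehicle.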

Mus musculus [21] = test: Reduction of chylomicron-derived serum triglyceride level in acute lipid challenged DIO C57BL/6J mouse at 0.3 mg/kg, po; type: functional; design: scale not given: the % may be the effect or the level left; in short: as §1
[22] = target: T4, Sterol O-acyltransferase 2 (Homo sapiens) (UniProt O75908); test: Inhibition of human ACAT2
T4 sequence (whole entry): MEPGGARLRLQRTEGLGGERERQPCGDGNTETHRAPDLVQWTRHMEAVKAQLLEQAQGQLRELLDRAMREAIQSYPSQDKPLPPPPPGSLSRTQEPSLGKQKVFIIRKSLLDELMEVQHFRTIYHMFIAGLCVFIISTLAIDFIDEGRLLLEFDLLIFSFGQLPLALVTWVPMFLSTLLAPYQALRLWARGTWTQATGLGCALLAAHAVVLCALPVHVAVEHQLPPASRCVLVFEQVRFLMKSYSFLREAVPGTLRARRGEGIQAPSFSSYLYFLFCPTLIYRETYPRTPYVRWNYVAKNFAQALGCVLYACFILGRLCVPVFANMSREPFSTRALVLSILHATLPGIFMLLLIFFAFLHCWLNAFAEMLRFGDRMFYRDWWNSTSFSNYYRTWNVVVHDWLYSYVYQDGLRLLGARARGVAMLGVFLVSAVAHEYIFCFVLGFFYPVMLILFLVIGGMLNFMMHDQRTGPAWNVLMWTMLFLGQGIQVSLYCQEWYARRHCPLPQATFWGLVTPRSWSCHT

[23] = target: T5, Diacylglycerol O-acyltransferase 1 (Homo sapiens, UniProt O75907); test: Inhibition of human recombinant DGAT1 expressed in Sf9 cells
T5 sequence (O75907 whole entry): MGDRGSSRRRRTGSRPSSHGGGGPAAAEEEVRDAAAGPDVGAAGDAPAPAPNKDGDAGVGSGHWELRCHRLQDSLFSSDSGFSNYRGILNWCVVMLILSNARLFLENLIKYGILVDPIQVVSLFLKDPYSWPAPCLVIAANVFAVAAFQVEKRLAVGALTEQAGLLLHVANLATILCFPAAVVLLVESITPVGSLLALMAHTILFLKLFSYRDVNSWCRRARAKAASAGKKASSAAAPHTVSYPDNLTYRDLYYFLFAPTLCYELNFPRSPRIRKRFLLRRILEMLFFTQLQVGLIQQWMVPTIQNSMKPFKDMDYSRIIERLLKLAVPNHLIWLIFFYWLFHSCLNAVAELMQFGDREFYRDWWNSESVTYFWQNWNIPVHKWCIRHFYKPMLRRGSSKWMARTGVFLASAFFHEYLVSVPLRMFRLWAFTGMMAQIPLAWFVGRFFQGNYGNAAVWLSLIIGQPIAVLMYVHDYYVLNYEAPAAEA

[24] = AUC in rat at 5 mg/kg, po; type: ADME, organism-based; design: dose 5 mg/kg, route oral; details: plasma; in short: as §2
[25] = Oral bioavailability in dog at 2.5 mg/kg; type: ADME, organism-based, Canis lupus familiaris; details: in vivo; in short: as §2
[26] = Half life in rat at 5 mg/kg, iv; type: ADME, organism-based; design: dose 5 mg/kg, route intravenous; details: in vivo; in short: as §2
[27] = Half life in dog at 2.5 mg/kg, iv; type: ADME, organism-based, Canis lupus familiaris; design: dose 2.5 mg/kg, route intravenous; details: in vivo; in short: as §2
[28] = Cmax in rat at 5 mg/kg, po; type: ADME, organism-based; design: dose 5 mg/kg, route oral; details: in vivo; in short: as §2
[29] = AUC in dog at 2.5 mg/kg, iv; type: ADME, organism-based, Canis lupus familiaris; design: dose 2.5 mg/kg, route intravenous; details: plasma; in short: as §2
Mus musculus [30] = test: Reduction of chylomicron-derived serum triglyceride level in acute lipid challenged DIO C57BL/6J mouse at 30 mg/kg, po; type: functional; design: scale not given: the % may be the effect or the level left; in short: as §1
[31] = Cmax in DIO mouse at 10 mg/kg, po; type: ADME, organism-based; design: dose 10 mg/kg, route oral; details: in vivo; in short: as §2
[32] = Plasma clearance in dog at 2.5 mg/kg, iv; type: ADME, organism-based, Canis lupus familiaris; design: dose 2.5 mg/kg, route intravenous; in short: as §2

- Cmax [2]: 910 ng/mL
- half-life [3]: 3.6 h
- Vd [4]: 0.21 L/kg
- Activity [5]: inactive
- Activity (Mus musculus [7]): 88 mg/dL
- half-life [8]: 6.5 h
- half-life [9]: 2.7 h
- Vd [10]: 1.21 L/kg
- clearance [11]: 0.667 mL/min/kg
- AUC [12]: 5500 ng·h/mL
- AUC [13]: 145000 ng·h/mL
- Cmax [14]: 2470 ng/mL
- IC50 [15]: 0.024 µM
- Activity [16]: inactive
- AUC [17]: 15200 ng·h/mL
- bioavailability [18]: 55.2%
- Activity [22]: inactive
- IC50 [23]: 0.007 µM
- AUC [24]: 80200 ng·h/mL
- bioavailability [25]: 49.2%
- half-life [26]: 3.9 h
- half-life [27]: 3.3 h
- Cmax [28]: 8530 ng/mL
- AUC [29]: 11100 ng·h/mL
- Cmax [31]: 3510 ng/mL
- clearance [32]: 3.83 mL/min/kg
SMILES: O=C(Nc1ccccc1)Nc1ccc(-c2ccc(C(=O)[C@@H]3CCC[C@H]3C(=O)O)cc2)cc1
- Activity (Mus musculus [1]): 93%
- Activity (Mus musculus [6]): 53.5 mg/dL
- Activity (Mus musculus [19]): Active
- Activity (Mus musculus [20]): Active
- Activity (Mus musculus [21]): 73%
- Activity (Mus musculus [30]): 100%

- IC50 [15]: 0.019 µM
SMILES: O=C(Nc1ccc(-c2ccc(C(=O)[C@@H]3CCC[C@H]3C(=O)O)cc2)cc1)Nc1cccc(Cl)c1

- IC50 [15]: 0.063 µM
SMILES: O=C(Nc1ccc(-c2ccc(C(=O)[C@@H]3CCC[C@H]3C(=O)O)cc2)cc1)Nc1ccc2c(c1)OCO2
